Measured values published in ChEMBL document CHEMBL1649346, “Antiproliferative activity of phenylbutyrate ester of haloperidol metabolite II [(±)-MRJF4] in prostate cancer cells” (Eur J Med Chem, 2011).
pIC50, pKi: −log10 of the molar value. “And” between values parts separate entries of the source, which are not always exact repeats. Identical values can stand only once. The source made the active and inactive calls. The rule behind the calls is not given here.

How the values were obtained:
[1] = biological target: Sigma non-opioid intracellular receptor 1 (Cavia porcellus, UniProt Q60492); assay: Displacement of [3H]-(+)-pentazocine from sigma 1 receptor in guinea pig brain membrane after 150 mins by liquid scintillation counting; assay type: cell membranes
How it was run: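 Guinea pig membranes were incubated to equilibrium, 150 min at 37 °C, with 3 nM [³H]-(+)-pentazocine (45 Ci/mmol) and increasing levels of displacer in 50 mM Tris-HCl pH 7.4. Haloperidol defined nonspecific binding. Samples were filtered on PEI-presoaked glass-fibre filters, washed with ice-cold buffer and counted by liquid scintillation; Ki was calculated.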

[2] = Displacement of [3H]DTG from sigma 2 receptor in guinea pig brain membrane after 120 mins by liquid scintillation counting; assay type: cell membranes, Cavia porcellus
How it was run: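 Guinea pig membranes were incubated 120 min at room temperature with 3 nM [³H]DTG and (+)-SKF10,047 to mask σ1 sites, in 50 mM Tris-HCl pH 8.0. DTG defined nonspecific binding. Samples were filtered on PEI-presoaked glass-fibre filters, washed and counted by liquid scintillation; Ki was calculated.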

LNCaP [3] = assay: Antiproliferative activity against human LNCAP cells after 24 hrs by MTT assay; assay type: functional, cell-based
How it was run: (§1)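 LNCaP cells were grown in RPMI 1640 with 10% heat-inactivated FBS, penicillin/streptomycin, HEPES, 1 mM pyruvate and 2.5 g/L glucose. PC3 cells were grown in RPMI 1640 with 10% FBS and penicillin/streptomycin, at 37 °C in 5% CO₂. Cells were seeded at 4 × 10⁴ per well and left to adhere overnight. Compounds were diluted 1:1000 from DMSO stocks, with a 0.1% DMSO vehicle, and incubated 24–96 h without medium change. MTT was added for 4 h, the formazan dissolved in DMSO, and A570 read. Runs were in quadruplicate; ED50 was taken from dose-effect curves against vehicle.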

PC-3 [4] = assay: Antiproliferative activity against human PC3 cells after 24 hrs by MTT assay; assay type: functional, cell-based; settings: PC-3, 24 h; how it was run: as §1
[5] = biological target: T1, Histone deacetylase (Homo sapiens) (UniProt Q13547+O15379+Q9UBN7+Q92769+Q9UQL6+Q8WUI4+Q9BY41+Q96DB2+P56524+Q9UKV0+Q969S8); settings: HeLa, 1.5 mM
D(2) dopamine receptor = D(2) dopamine receptor (Rattus norvegicus, UniProt P61169); assay: Displacement radioligand form dopamine D2 receptor in rat striatum by liquid scintillation counting; assay type: tissue-based
D(3) dopamine receptor = D(3) dopamine receptor (Rattus norvegicus, UniProt P19020); assay: Displacement radioligand form dopamine D3 receptor in rat olfactory tubercle by liquid scintillation counting; assay type: tissue-based
LNCaP [6] = assay: Antiproliferative activity against human LNCAP cells at 10 uM after 96 hrs by MTT assay; assay type: functional, cell-based
How it was run: (§2)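 Percent growth was scored against vehicle-treated control (0.1% DMSO, 1:1000 dilution of DMSO stock) using the MTT assay. LNCaP cells were in supplemented RPMI 1640 with HEPES, pyruvate and glucose; PC3 cells were in RPMI 1640 with 10% FBS. Cells were seeded at 4 × 10⁴ per well and exposed 24, 48, 72 or 96 h. MTT was added for 4 h, the formazan dissolved in DMSO, and A570 read; n = 4.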

PC-3 [7] = assay: Antiproliferative activity against human PC3 cells at 10 uM after 96 hrs by MTT assay; assay type: functional, cell-based; how it was run: as §2
LNCaP [8] = assay: Antiproliferative activity against human LNCAP cells after 48 hrs by MTT assay; assay type: functional, cell-based; how it was run: as §1
PC-3 [9] = assay: Antiproliferative activity against human PC3 cells after 48 hrs by MTT assay; assay type: functional, cell-based; settings: PC-3, 48 h; how it was run: as §1
LNCaP [10] = assay: Antiproliferative activity against human LNCAP cells after 72 hrs by MTT assay; assay type: functional, cell-based; how it was run: as §1
PC-3 [11] = assay: Antiproliferative activity against human PC3 cells after 72 hrs by MTT assay; assay type: functional, cell-based; settings: PC-3, 72 h; how it was run: as §1
LNCaP [12] = assay: Antiproliferative activity against human LNCAP cells after 96 hrs by MTT assay; assay type: functional, cell-based; how it was run: as §1
PC-3 [13] = assay: Antiproliferative activity against human PC3 cells after 96 hrs by MTT assay; assay type: functional, cell-based; settings: PC-3, 96 h; how it was run: as §1
LNCaP [14] = assay: Antiproliferative activity against human LNCAP cells at 10 to 25 uM after 24 hrs by MTT assay; assay type: functional; how it was run: as §2
PC-3 [15] = assay: Antiproliferative activity against human PC3 cells at 10 to 25 uM after 24 hrs by MTT assay; assay type: functional; how it was run: as §2
[16] = biological target: T1, Histone deacetylase (Homo sapiens); assay: Inhibition of HDAC in human HeLa cells at 10 uM after 10 mins by fluorometric assay; assay type: cell-based
How it was run: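 The HDAC fluorescent activity kit was used with supplied HeLa extract. Test agent was added in assay buffer, with trichostatin A (1 µM listed) as full-inhibition control. The reaction was started with acetyl-lysine Fluor de Lys substrate at 25–37 °C and stopped after 10 min with developer, then held 10–15 min at room temperature. Fluorescence was read at ex 360/em 460 nm. Percent inhibition was taken against the uninhibited reaction, in triplicate.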

[17] = biological target: T1, Histone deacetylase (Homo sapiens); assay: Inhibition of HDAC in human PC3 cells at 10 uM after 10 mins by fluorometric assay; assay type: cell-based; settings: PC-3
How it was run: (§3)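 LNCaP or PC3 cells were seeded at 3 × 10⁵ per dish, left overnight, then treated in medium for 1 h (and 24 h). Cells were PBS-washed and lysed, and nuclear protein was extracted with the NE-PER kit. Extracts received assay buffer only plus Fluor de Lys substrate, 10 min at 25–37 °C, then developer. Fluorescence was read at ex 360/em 460 nm relative to DMSO-treated control, in triplicate.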

[18] = biological target: T1, Histone deacetylase (Homo sapiens); assay: Inhibition of HDAC in human LNCAP cells at 10 uM after 10 mins by fluorometric assay; assay type: cell-based; how it was run: as §3

Sigma non-opioid intracellular receptor 1, sequence (Q60492 whole entry): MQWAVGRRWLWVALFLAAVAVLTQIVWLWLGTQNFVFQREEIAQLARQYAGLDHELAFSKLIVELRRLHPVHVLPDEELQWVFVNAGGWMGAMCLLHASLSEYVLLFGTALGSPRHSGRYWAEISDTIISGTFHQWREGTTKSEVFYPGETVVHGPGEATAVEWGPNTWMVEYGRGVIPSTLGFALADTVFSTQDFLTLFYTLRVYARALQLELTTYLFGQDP
D(3) dopamine receptor, sequence (P19020 whole entry): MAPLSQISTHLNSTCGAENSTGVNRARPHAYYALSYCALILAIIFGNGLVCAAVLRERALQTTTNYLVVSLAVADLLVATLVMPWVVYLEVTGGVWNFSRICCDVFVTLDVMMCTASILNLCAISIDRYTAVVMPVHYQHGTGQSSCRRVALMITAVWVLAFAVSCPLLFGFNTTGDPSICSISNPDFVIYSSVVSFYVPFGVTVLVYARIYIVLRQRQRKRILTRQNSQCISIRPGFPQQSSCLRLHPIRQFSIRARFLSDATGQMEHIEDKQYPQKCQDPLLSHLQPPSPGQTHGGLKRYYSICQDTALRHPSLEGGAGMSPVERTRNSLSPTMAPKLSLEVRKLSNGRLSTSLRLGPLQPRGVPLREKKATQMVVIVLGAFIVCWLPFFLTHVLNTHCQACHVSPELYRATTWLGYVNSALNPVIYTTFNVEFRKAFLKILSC
D(2) dopamine receptor, sequence (P61169 whole entry): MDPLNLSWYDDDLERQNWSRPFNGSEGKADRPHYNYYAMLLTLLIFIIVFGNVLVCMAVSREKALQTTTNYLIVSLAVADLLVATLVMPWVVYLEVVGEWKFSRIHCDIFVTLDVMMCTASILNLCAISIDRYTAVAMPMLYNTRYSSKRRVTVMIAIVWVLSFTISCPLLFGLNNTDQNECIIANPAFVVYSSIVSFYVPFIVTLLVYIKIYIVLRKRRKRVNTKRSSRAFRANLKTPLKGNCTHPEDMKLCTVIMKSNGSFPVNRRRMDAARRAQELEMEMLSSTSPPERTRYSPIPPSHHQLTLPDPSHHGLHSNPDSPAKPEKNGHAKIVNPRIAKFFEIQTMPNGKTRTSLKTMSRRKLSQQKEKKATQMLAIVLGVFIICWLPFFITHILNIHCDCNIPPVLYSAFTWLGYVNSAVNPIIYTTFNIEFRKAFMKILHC

SMILES | pKi [1] | pKi [2] | pIC50 (LNCaP [3]) | pIC50 (PC-3 [4]) | inhibition [5] [%] | pKi (D(2) dopamine receptor) | pKi (D(3) dopamine receptor) | Activity (LNCaP [6]) | Activity (PC-3 [7]) | pIC50 (LNCaP [8]) | pIC50 (PC-3 [9]) | pIC50 (LNCaP [10]) | pIC50 (PC-3 [11]) | pIC50 (LNCaP [12]) | pIC50 (PC-3 [13]) | Activity (LNCaP [14]) | Activity (PC-3 [15]) [%] | inhibition [16] | inhibition [17] | inhibition [18]
O=C(O)CCCc1ccccc1 | < 5.00 | < 5.00 | 2.63 | 2.64 | 60 | – | – | – | – | – | – | – | – | – | – | – | – | – | – | –
O=C(CCCc1ccccc1)OC(CCCN1CCC(O)(c2ccc(Cl)cc2)CC1)c1ccc(F)cc1 (racemic) | 6.79 | 6.98 | 4.96 | 4.89 | – | < 5.30 | < 5.30 | Active | Active | 5.05 | 4.96 | 5.09 | 5.11 | 5.18 | 5.17 | 45% and 40% and 20% | 10 | inactive | inactive | inactive
O=C(CCCN1CCC(O)(c2ccc(Cl)cc2)CC1)c1ccc(F)cc1 [HALOPERIDOL] | – | 7.80 | – | – | – | – | – | – | – | – | – | – | – | – | – | – | – | – | – | –
OC(CCCN1CCC(O)(c2ccc(Cl)cc2)CC1)c1ccc(F)cc1 (centres undefined) [HYDROXYHALOPERIDOL] | – | 9.01 | 3.75 | 3.68 | – | – | 5.96 | – | – | – | – | – | – | – | – | – | – | – | – | –
